The test system of test [1] is Raji. Put plainly: Cell viability of Raji cells at 1000 mol ratio/32 pmol TPA. In kind it is functional, Homo sapiens. The essentials: (§1)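 Raji cells induced with TPA at 32 pmol (20 ng), taken as 100%. Compounds given as molar ratio to TPA. EBV-EA induction is scored against this TPA-only positive control. Raji cell viability is reported as a percentage. IC50 is the molar ratio to TPA giving 50% inhibition of the positive control.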

Test [2] can be described thus: Inhibitory ratio on NOR1-induced NO activation in human Chang liver cells assessed as nitric oxide scavenging activity relative to NOR1. In kind it is functional. The essentials:
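Chang liver cells (normal human hepatic cells) were used with NOR 1, an NO donor, as the NO source. Compounds were tested at 350 nmol. Scavenging of NO generated by NOR 1 is given as an inhibitory ratio. The ratio for NOR 1 alone (positive control, 350 nm) is set at 1.0.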

The subject of test [3] is Human gammaherpesvirus 4. The test can be described thus: Inhibitory effect on TPA-induced Epstein-Barr virus early antigen activation in Raji cells at 500 mol ratio/32 pmol TPA relative to TPA. In kind it is functional. The arrangement: scale not given: the % may be the effect or the level left. The method in brief: as §1
The test system of test [4] is Human gammaherpesvirus 4. The test can be described thus: Inhibitory effect on TPA-induced Epstein-Barr virus early antigen activation in Raji cells at 10 mol ratio/32 pmol TPA relative to TPA. In kind it is functional. The arrangement: scale not given: the % may be the effect or the level left. The essentials:
as §1

Test [5] deals with Human gammaherpesvirus 4. Put plainly: Inhibitory effect on TPA-induced Epstein-Barr virus early antigen activation in Raji cells at 1000 mol ratio/32 pmol TPA relative to TPA. Type of test: functional. Also noted: scale not given: the % may be the effect or the level left. The method in brief: as §1
Test [6] has as its system Human gammaherpesvirus 4. The test can be described thus: Inhibitory effect on TPA-induced Epstein-Barr virus early antigen activation in Raji cells at 100 mol ratio/32 pmol TPA relative to TPA. In kind it is functional. The arrangement: scale not given: the % may be the effect or the level left. The essentials: as §1

On to `C[C@H](CC[C@@H](O[C@@H]1O[C@H](CO[C@@H]2O[C@H](CO)[C@@H](O)[C@H](O)[C@H]2O)[C@@H](O)[C@H](O)[C@H]1O)C(C)(C)O)[C@H]1CC[C@@]2(C)[C@@H]3CC=C4[C@@H](CC[C@H](O[C@@H]5O[C@H](CO)[C@@H](O)[C@H](O)[C@H]5O)C4(C)C)[C@]3(C)CC[C@]12C`, for which the Activity is listed as 70% in test [1]; 25.7% in test [3]; 100% in test [4]; 10.6% in test [5]; 81.9% in test [6]. Also, the Ratio in test [2] is given as 1.5.

Consider `C[C@H](CC[C@@H](O[C@@H]1O[C@H](CO)[C@@H](O)[C@H](O)[C@H]1O)C(C)(C)O)[C@H]1CC[C@@]2(C)[C@@H]3C(=O)C=C4[C@@H](CC[C@H](O[C@@H]5O[C@H](CO)[C@@H](O)[C@H](O)[C@H]5O)C4(C)C)[C@]3(C)[C@H](O)C[C@]12C`, for which the Activity in test [1] is listed as 70%; in test [3], 24.4%; in test [4], 100%; in test [5], 7.7%; in test [6], 80.8%. In addition, the Ratio in test [2] amounted to 1.5.

`CC1(C)N([O])C(c2ccc(C(=O)O)cc2)=[N+]([O-])C1(C)C`: the Ratio in test [2] is on record as 8.

In the case of `C[C@H](CC[C@@H](O[C@@H]1O[C@H](CO[C@@H]2O[C@H](CO)[C@@H](O)[C@H](O)[C@H]2O)[C@@H](O)[C@H](O)[C@H]1O)C(C)(C)O)[C@H]1CC[C@@]2(C)[C@@H]3CC=C4[C@@H](CC[C@H](O)C4(C)C)[C@]3(C)C(=O)C[C@]12C`, the Activity in test [1] is 70%; in test [3], 25%; in test [4], 100%; in test [5], 8.5%; in test [6], 80.6%. The Ratio in test [2] is 1.4.

On to `C[C@H](CC[C@@H](O[C@@H]1O[C@H](CO[C@@H]2O[C@H](CO)[C@@H](O)[C@H](O)[C@H]2O)[C@@H](O)[C@H](O)[C@H]1O)C(C)(C)O)[C@H]1CC[C@@]2(C)[C@@H]3CC=C4[C@@H](CC[C@H](O[C@@H]5O[C@H](CO[C@@H]6O[C@H](CO)[C@@H](O)[C@H](O)[C@H]6O)[C@@H](O)[C@H](O)[C@H]5O)C4(C)C)[C@]3(C)C(=O)C[C@]12C` [11-OXOMOGROSIDE IV A], for which the Activity was determined as 70% in test [1]; 27.3% in test [3]; 100% in test [4]; 10.3% in test [5]; 82.5% in test [6]. Further, in test [2], the Ratio is given as 1.4.

For `CC1=C(/C=C/C(C)=C/C=C/C(C)=C/C=C/C=C(C)/C=C/C=C(C)/C=C/C2=C(C)CCCC2(C)C)C(C)(C)CCC1` [BETA CAROTENE], the Activity is on record as 70% in test [1], 100% in test [4] and 8.6% in test [5].

With `CC1(C)[C@@H](O[C@H]2O[C@H](C(=O)O)[C@@H](O)[C@H](O)[C@H]2O[C@@H]2O[C@H](C(=O)O)[C@@H](O)[C@H](O)[C@H]2O)CC[C@]2(C)[C@H]3C(=O)C=C4[C@@H]5C[C@@](C)(C(=O)O)CC[C@]5(C)CC[C@@]4(C)[C@]3(C)CC[C@@H]12` [GLYCYRRHIZIN], the Ratio in test [2] was determined as 2.2.

As to `C[C@H](CC[C@@H](O)C(C)(C)O[C@@H]1O[C@H](CO)[C@@H](O)[C@H](O)[C@H]1O)[C@H]1CC[C@@]2(C)[C@@H]3CC=C4[C@@H](CC[C@H](O[C@@H]5O[C@H](CO)[C@@H](O)[C@H](O)[C@H]5O)C4(C)C)[C@]3(C)[C@H](O)C[C@]12C` [MOGROSIDE II B], the Activity in test [1] turned out to be 70%; in test [3] it was 26%; in test [4] it was 100%; in test [5] it was 7.2%; in test [6], 76%. Also, the Ratio in test [2] is given as 1.5.

On to `C[C@H](CC[C@@H](O[C@@H]1O[C@H](CO)[C@@H](O)[C@H](O)[C@H]1O)C(C)(C)O)[C@H]1CC[C@@]2(C)[C@@H]3CC=C4[C@@H](CC[C@H](O[C@@H]5O[C@H](CO[C@@H]6O[C@H](CO)[C@@H](O)[C@H](O)[C@H]6O)[C@@H](O)[C@H](O)[C@H]5O)C4(C)C)[C@]3(C)[C@H](O)C[C@]12C` [MOGROSIDE III A2], for which the Activity is reported as 70% in test [1]; 24% in test [3]; 100% in test [4]; 5.1% in test [5]; 75.3% in test [6]. For the same compound, the Ratio in test [2] is 1.5.
